The values below come from ChEMBL document CHEMBL3853298, “Total synthesis and in vitro bioevaluation of clavaminols A, C, H & deacetyl clavaminol H as potential chemotherapeutic and antibiofilm agents” (Eur J Med Chem, 2016).

Values after ≈ are worked out from the molar mass of the structure shown. Active and inactive are the calls of the source.

Assay [1] is described as follows: Cytotoxicity against human SKOV3 cells assessed as cell growth inhibition by MTT assay. In kind it is functional, cell-based. As to conditions: SK-OV-3. A general note: Tetrazolium dyes change colour on reduction, which living cells bring about.
The subject of assay [2] is Bacillus subtilis. Nature of the assay: Antibacterial activity against Bacillus subtilis MTCC 121 after 24 hrs by well diffusion method. In kind it is functional. The conditions noted are these: MTCC 121, 24 h. In short, it runs like this: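 Bacteria spread (0.1 mL suspension) on Mueller-Hinton agar; 6.0 mm wells loaded with compound over a 250 to 0.48 per-well dose range, methanol as negative control. Incubated 24 h at 37 °C. MIC taken as the lowest concentration still giving an inhibition zone. Duplicates, mean reported.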

For assay [3], the system named is Candida albicans. Nature of the assay: Antifungal activity against Candida albicans MTCC 227 after 24 hrs by well diffusion method. In kind it is functional. As to conditions: MTCC 227, 24 h. In short, it runs like this: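 Candida/Issatchenkia lawns (0.1 mL suspension) on Mueller-Hinton agar; 6.0 mm bored wells receive compound across a 250 to 0.48 per-well dose range, methanol as negative control. Plates kept 24 h at 30 °C. MIC is the lowest concentration producing a visible inhibition zone. Duplicate runs, mean values.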
In general terms: Agar diffusion results depend on both activity and mobility in agar.

Assay [4] concerns Bacillus subtilis. Nature of the assay: Bactericidal activity against Bacillus subtilis MTCC 121 after 24 hrs. In kind it is functional. As to conditions: MTCC 121, 24 h. In short, it runs like this: (§1)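 Broth macrodilution in Mueller Hinton broth, compound serially diluted from 150 down to 0. Overnight bacterial culture added to a final 1.5 × 10^8 CFU/mL (0.5 McFarland), 24 h at 37 °C. Suspension then subcultured onto Mueller Hinton agar for 24 h at 37 °C. MBC is the lowest concentration killing the strain. Duplicates.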

The subject of assay [5] is Raoultella planticola. Nature of the assay: Bactericidal activity against Klebsiella planticola MTCC 530 after 24 hrs. In kind it is functional. The conditions noted are these: MTCC 530, 24 h. The procedure, abridged: as §1
In a further assay the test system is Escherichia coli. Nature of the assay: Bactericidal activity against Escherichia coli MTCC 739 after 24 hrs. In kind it is functional. The conditions noted are these: MTCC 739, 24 h. In short, it runs like this: as §1
Assay [6] deals with Pseudomonas aeruginosa. Nature of the assay: Bactericidal activity against Pseudomonas aeruginosa MTCC 2453 after 24 hrs. In kind it is functional. As to conditions: MTCC 2453, 24 h. In short, it runs like this:
as §1

Assay [7] deals with Candida albicans. Nature of the assay: Fungicidal activity against Candida albicans MTCC 1637 after 24 hrs. In kind it is functional. As to conditions: MTCC 1637, 24 h. In short, it runs like this:
(§2)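 Candida grown overnight in Mueller Hinton broth. Compound serially diluted in the same broth from 150 to 0 and inoculated to a final 1.5 × 10^8 CFU/mL (0.5 McFarland), then 24 h at 37 °C. Tube contents plated onto Mueller Hinton agar for 24 h at 37 °C. MFC is the lowest concentration killing the yeast. Duplicates.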

Assay [8] relates to Candida albicans. Nature of the assay: Fungicidal activity against Candida albicans MTCC 4748 after 24 hrs. In kind it is functional. The conditions noted are these: MTCC 4748, 24 h. In short, it runs like this:
as §2

The next assay concerns Nakaseomyces glabratus. Nature of the assay: Fungicidal activity against Candida glabrata MTCC 3019 after 24 hrs. In kind it is functional. As to conditions: MTCC 3019, 24 h. The procedure, abridged:
as §2

For another assay, the system named is Staphylococcus aureus. Nature of the assay: Antibiofilm activity against Staphylococcus aureus MLS16 MTCC 2940 incubated for 24 hrs under static condition by crystal violet staining-based assay. In kind it is functional. In short, it runs like this:
(§3)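 Strains grown overnight in tryptone soy broth with 0.5% glucose. Compound (250 to 0) mixed with inoculum at 5 × 10^5 CFU/mL in polystyrene microtiter plates. Non-adherent cells washed off with PBS; wells stained with 0.1% crystal violet, dye solubilised in 95% ethanol, absorbance read at 540 nm. IC50 for 50% biofilm inhibition taken from dose-response curves. Triplicates, mean ± S.D.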

Assay [9] relates to Raoultella planticola. Nature of the assay: Antibiofilm activity against Klebsiella planticola MTCC 530 incubated for 24 hrs under static condition by crystal violet staining-based assay. In kind it is functional. The procedure, abridged:
as §3

Assay [10] relates to Pseudomonas aeruginosa. Nature of the assay: Antibiofilm activity against Pseudomonas aeruginosa MTCC 2453 incubated for 24 hrs under static condition by crystal violet staining-based assay. In kind it is functional. The procedure, abridged:
as §3

A further assay concerns Micrococcus luteus. Nature of the assay: Induction of intracellular ROS accumulation in Micrococcus luteus MTCC 2470 sessile biofilm cells at 2 to 4 ug/ml after 24 hrs by DCFH-DA staining-based assay. In kind it is functional, cell-based. In short, it runs like this:
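Intracellular ROS was measured in M. luteus MTCC 2470 biofilms grown in 24-well plates. Mature biofilms were treated and incubated 24 h at 30 °C together with […] DCFH-DA. Well contents were centrifuged at 5000 × g for 10 min. Fluorescence (ex 485/em 535 nm) was read separately for supernatant and for sessile cells resuspended in PBS. Triplicate, mean ± S.D.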

Take `CCCCCCCCC[C@H](O)[C@@H](C)N` [CLAVAMINOL A]: the IC50 (commonly the midpoint of a concentration-inhibition curve) came out at 12.5 µM in assay [1], 2.2 µg/mL (≈ 10.9 µM) in the assay with Staphylococcus aureus and 8.6 µg/mL (≈ 42.7 µM) in the assay on Raoultella planticola [9]. Moreover, the minimum inhibitory concentration (MIC) (commonly the lowest concentration that inhibits growth of the organism) in the assay with Bacillus subtilis [2] was 7.8 µg/mL (≈ 38.7 µM); in the assay with Candida albicans [3], 31.2 µg/mL (≈ 155 µM). For the same compound, the MBC in the assay with Bacillus subtilis [4], against Raoultella planticola [5], in the assay with Escherichia coli and in the assay with Pseudomonas aeruginosa [6] was 15.6 µg/mL (≈ 77.5 µM) throughout. In addition, the MFC (commonly the smallest concentration meeting the test's criterion for killing the fungus) against Candida albicans [7] was 62.5 µg/mL (≈ 310 µM); against Candida albicans [8] it was 62.5 µg/mL (≈ 310 µM); with Nakaseomyces glabratus it was 31.2 µg/mL (≈ 155 µM). This compound gave an INH in the assay with Pseudomonas aeruginosa [10] of 3.6 µg/mL. Moreover, the result in the assay on Micrococcus luteus was Active.
